According to ChEMBL document CHEMBL1933000, “Design, synthesis and antitumor activity of 4-aminoquinazoline derivatives targeting VEGFR-2 tyrosine kinase” (Bioorg Med Chem Lett, 2012):
One block for each compound: values may come before it.

What was measured:
[1] = test system: HUVEC; assay: Antiproliferative activity against VEGF-stimulated HUVEC after 48 hrs by sulforhodamine B assay; conditions: Homo sapiens
[2] = test system: Mus musculus; assay: Toxicity in nude BALB/c mouse xenografted with human HepG2 cells assessed as clinically observable signs of toxicity at 100 mg/kg, po qd at 3 doses for 15 days; format: organism-based; design: dose 100 mg/kg, route oral; conditions: in vivo, 360 h
Method in brief: (§1)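 BALB/c-nu mice bearing sc flank HepG2 xenografts received oral compound once daily for 15 days, top dose 100 mg/kg, starting five days after implantation. Animals were watched for clinically observable toxicity signs and for body weight loss; n = 8.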

[3] = molecular target: Angiopoietin-1 receptor (Homo sapiens, UniProt Q02763); assay: Inhibition of Tie2
[4] = test system: HepG2; assay: Antitumor activity against human HepG2 cells xenografted in BALB/c nude mouse assessed as tumor growth inhibition at 100 mg/kg, po qd at 3 doses for 15 days; format: functional; conditions: HepG2, 360 h, read-out: TGI
Method in brief: (§2)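 HepG2 hepatocarcinoma cells (1 × 10⁷) implanted sc in the flank of BALB/c-nu mice. Once-daily oral dosing of compound or vehicle began five days after implantation and ran 15 days at 20, 50 or 100 mg/kg. Tumor growth followed; %TGI; mean and SE, n = 8.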

[5] = molecular target: Fibroblast growth factor receptor 1 (Homo sapiens, UniProt P11362); assay: Inhibition of FGFR1
Sequence of Fibroblast growth factor receptor 1 (P11362 whole entry): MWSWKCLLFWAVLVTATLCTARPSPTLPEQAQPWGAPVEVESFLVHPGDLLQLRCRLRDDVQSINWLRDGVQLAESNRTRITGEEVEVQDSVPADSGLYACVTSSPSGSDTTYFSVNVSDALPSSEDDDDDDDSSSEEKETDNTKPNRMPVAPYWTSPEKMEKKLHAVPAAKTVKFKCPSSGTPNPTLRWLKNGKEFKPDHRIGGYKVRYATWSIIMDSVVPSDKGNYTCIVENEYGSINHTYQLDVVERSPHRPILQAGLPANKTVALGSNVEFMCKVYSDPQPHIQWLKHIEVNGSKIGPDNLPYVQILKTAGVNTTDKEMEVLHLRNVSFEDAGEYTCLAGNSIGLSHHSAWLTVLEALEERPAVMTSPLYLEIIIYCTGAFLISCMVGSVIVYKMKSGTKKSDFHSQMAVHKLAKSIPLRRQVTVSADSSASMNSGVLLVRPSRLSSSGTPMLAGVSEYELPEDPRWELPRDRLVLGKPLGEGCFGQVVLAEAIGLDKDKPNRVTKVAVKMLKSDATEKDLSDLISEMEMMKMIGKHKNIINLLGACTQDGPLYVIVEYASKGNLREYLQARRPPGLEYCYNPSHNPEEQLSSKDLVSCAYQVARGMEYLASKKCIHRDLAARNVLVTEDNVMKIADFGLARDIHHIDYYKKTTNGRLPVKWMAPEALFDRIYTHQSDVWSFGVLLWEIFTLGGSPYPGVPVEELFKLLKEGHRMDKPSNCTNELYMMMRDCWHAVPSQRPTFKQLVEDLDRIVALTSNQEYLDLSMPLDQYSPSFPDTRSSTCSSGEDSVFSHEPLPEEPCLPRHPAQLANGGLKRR

[6] = test system: Mus musculus; assay: Toxicity in nude BALB/c mouse xenografted with human HepG2 cells assessed as weight loss at 100 mg/kg, po qd at 3 doses for 15 days; format: organism-based; design: dose 100 mg/kg, route oral; conditions: in vivo, 360 h; method in brief: as §1
[7] = molecular target: Platelet-derived growth factor receptor alpha (Homo sapiens, UniProt P16234); assay: Inhibition of PDGFRalpha
[8] = Inhibition of AKT
[9] = molecular target: Vascular endothelial growth factor receptor 2 (Homo sapiens, UniProt P35968); assay: Inhibition of human GST-tagged VEGFR2 intracellular domain using biotin-aminohexyl-EEEEYFELVAKKKK-NH2 as substrate after 30 mins by HTRF assay
Sequence of Vascular endothelial growth factor receptor 2 (P35968 whole entry, the tested form may be a part): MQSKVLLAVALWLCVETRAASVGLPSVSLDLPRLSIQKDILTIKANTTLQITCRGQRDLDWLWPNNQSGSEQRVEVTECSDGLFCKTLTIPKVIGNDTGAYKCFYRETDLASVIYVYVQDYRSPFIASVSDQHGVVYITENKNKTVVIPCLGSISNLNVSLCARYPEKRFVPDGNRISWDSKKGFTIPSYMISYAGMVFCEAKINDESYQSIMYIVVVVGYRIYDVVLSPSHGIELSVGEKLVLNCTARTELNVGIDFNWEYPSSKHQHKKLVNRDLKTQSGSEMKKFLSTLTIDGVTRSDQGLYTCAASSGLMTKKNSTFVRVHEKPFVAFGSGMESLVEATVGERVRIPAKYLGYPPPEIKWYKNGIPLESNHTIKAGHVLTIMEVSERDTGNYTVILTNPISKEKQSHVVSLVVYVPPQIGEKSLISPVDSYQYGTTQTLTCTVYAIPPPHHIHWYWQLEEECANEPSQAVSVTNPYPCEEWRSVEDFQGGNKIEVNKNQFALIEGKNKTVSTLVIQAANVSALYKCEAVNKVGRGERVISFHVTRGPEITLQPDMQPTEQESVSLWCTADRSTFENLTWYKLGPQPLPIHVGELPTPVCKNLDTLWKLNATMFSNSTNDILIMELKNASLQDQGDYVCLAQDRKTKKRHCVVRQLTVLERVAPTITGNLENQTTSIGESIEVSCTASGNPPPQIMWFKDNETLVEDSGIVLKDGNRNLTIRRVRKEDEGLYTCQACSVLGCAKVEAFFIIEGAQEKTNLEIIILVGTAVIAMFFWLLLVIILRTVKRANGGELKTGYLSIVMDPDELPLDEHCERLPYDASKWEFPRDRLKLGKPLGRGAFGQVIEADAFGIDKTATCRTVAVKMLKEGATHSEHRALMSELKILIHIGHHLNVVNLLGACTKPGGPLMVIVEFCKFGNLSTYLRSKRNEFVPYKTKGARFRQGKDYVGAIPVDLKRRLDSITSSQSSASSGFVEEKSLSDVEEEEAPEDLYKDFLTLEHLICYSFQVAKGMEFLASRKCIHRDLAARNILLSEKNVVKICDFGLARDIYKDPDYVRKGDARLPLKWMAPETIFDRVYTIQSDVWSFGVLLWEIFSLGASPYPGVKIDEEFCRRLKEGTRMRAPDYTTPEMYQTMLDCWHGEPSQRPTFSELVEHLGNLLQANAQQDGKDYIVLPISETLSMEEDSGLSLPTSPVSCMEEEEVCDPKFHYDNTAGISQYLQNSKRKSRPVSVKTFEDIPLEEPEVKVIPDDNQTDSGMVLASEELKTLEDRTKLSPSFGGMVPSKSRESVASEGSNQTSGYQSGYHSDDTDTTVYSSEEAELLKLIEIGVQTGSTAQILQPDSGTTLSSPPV

[10] = test system: HepG2; assay: Antitumor activity against human HepG2 cells xenografted in BALB/c nude mouse assessed as tumor growth inhibition at 50 mg/kg, po qd at 3 doses for 15 days; format: functional; conditions: HepG2, 360 h, read-out: TGI; method in brief: as §2
[11] = molecular target: Vascular endothelial growth factor receptor 3 (Homo sapiens, UniProt P35916); assay: Inhibition of VEGFR3
[12] = test system: HepG2; assay: Antitumor activity against human HepG2 cells xenografted in BALB/c nude mouse assessed as tumor growth inhibition at 20 mg/kg, po qd at 3 doses for 15 days; format: functional; conditions: HepG2, 360 h, read-out: TGI; method in brief: as §2
[13] = molecular target: Cyclin-dependent kinase 1 (Homo sapiens, UniProt P06493); assay: Inhibition of CDK1
Sequence of Cyclin-dependent kinase 1 (P06493 whole entry): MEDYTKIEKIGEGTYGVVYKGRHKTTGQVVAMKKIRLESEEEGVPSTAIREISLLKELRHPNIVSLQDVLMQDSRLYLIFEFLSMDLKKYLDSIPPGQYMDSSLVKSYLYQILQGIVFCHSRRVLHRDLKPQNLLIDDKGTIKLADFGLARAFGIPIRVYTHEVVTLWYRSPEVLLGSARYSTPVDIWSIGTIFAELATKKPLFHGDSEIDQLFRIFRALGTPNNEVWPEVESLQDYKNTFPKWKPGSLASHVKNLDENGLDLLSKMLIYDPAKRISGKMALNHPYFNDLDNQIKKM

[14] = molecular target: Receptor tyrosine-protein kinase erbB-2 (Homo sapiens, UniProt P04626); assay: Inhibition of HER2
Sequence of Receptor tyrosine-protein kinase erbB-2 (P04626 whole entry): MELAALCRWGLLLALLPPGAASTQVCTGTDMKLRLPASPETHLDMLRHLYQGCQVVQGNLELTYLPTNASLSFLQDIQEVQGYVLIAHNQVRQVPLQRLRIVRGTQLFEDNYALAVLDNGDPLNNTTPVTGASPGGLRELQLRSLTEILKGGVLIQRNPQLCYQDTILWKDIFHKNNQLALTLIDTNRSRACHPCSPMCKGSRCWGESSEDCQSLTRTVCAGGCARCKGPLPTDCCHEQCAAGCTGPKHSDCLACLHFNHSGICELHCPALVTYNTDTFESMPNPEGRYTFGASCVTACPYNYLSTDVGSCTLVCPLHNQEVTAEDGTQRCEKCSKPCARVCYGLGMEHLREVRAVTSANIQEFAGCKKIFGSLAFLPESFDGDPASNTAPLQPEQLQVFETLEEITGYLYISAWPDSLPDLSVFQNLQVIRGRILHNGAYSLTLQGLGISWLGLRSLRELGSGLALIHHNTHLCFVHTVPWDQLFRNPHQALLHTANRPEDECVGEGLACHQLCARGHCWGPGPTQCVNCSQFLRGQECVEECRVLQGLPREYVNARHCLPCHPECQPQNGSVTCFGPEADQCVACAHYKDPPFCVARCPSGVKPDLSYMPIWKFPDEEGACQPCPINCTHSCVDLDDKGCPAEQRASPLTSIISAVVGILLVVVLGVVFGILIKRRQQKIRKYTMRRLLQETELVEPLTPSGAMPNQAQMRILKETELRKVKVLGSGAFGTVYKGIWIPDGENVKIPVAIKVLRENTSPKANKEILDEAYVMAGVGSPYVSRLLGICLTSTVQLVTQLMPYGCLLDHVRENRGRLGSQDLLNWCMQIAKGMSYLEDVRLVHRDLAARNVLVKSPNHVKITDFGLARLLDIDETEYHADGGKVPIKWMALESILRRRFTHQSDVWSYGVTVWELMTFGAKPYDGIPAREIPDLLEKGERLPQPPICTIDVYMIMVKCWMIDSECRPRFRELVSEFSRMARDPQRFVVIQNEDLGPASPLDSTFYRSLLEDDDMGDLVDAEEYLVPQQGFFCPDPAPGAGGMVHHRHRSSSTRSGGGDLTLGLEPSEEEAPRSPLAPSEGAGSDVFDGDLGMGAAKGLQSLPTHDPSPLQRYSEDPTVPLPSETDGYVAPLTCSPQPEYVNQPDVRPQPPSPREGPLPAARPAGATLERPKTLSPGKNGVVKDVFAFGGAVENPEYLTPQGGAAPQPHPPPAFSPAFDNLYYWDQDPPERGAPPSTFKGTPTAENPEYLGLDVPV

[15] = molecular target: Vascular endothelial growth factor receptor 1 (Homo sapiens, UniProt P17948); assay: Inhibition of VEGFR1
Sequence of Vascular endothelial growth factor receptor 1 (P17948 whole entry): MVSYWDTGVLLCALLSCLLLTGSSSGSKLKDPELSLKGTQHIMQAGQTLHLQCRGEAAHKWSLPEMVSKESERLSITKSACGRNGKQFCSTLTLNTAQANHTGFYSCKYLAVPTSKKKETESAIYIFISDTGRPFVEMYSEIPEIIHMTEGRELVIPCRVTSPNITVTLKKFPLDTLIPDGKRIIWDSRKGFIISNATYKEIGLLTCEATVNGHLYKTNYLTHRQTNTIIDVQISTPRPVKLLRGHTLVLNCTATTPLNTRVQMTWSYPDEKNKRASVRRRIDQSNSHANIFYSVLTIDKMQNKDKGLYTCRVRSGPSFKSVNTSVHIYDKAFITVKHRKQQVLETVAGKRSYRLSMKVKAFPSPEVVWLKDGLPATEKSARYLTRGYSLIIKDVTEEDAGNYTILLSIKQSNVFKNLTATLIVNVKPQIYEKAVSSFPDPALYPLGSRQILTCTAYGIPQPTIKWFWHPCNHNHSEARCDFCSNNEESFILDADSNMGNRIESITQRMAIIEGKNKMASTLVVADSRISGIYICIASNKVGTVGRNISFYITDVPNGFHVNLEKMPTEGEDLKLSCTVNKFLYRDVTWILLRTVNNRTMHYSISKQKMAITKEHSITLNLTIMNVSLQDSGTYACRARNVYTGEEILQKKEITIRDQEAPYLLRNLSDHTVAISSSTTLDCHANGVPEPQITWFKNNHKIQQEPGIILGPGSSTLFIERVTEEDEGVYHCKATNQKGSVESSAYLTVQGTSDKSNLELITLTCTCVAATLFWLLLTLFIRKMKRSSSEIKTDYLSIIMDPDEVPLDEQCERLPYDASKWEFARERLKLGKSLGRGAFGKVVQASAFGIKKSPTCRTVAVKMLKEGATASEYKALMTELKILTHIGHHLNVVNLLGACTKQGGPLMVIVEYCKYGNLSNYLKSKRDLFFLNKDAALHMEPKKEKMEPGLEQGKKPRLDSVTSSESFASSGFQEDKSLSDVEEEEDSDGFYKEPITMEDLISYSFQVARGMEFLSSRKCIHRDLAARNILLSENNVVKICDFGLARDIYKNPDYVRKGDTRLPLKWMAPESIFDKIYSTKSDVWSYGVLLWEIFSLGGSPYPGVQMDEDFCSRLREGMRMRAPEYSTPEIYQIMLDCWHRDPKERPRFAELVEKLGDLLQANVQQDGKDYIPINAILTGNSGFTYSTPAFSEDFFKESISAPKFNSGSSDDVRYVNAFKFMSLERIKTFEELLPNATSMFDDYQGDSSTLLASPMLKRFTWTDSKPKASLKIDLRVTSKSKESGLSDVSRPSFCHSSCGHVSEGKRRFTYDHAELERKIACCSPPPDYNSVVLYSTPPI

[16] = test system: HepG2; assay: Antitumor activity against human HepG2 cells xenografted in BALB/c nude mouse assessed as tumor growth inhibition administered as po qd at 3 doses for 15 days; format: functional, organism-based; method in brief: as §2
[17] = Dissociation constant, pKa of the compound; format: physicochemical
[18] = Lipophilicity, log P of the compound; format: physicochemical; conditions: octanol/water
[19] = Solubility of the compound in water; format: physicochemical; conditions: buffer

Structure (SMILES): COc1cc2c(Nc3ccc(NC(=O)Nc4cccc(F)c4)c(F)c3)ncnc2cc1OCC1CCN(C)CC1
IC50 [1]: 185 nM

IC50 [3]: > 10000 nM
IC50 [5]: > 10000 nM
IC50 [7]: 1360 nM
IC50 [8]: 8710 nM
IC50 [9]: 5.5 nM
IC50 [11]: 9.6 nM
IC50 [13]: 10000 nM
IC50 [14]: > 10000 nM
IC50 [15]: 1920 nM
Structure (SMILES): CN1CCC(COc2ccc3c(Nc4ccc(NC(=O)Nc5cccc(F)c5)cc4)ncnc3c2)CC1
Activity [2]: Non-toxic
inhibition in vivo at 100 mg/kg [4]: 83.6%
Activity [6]: Non-toxic
IC50 [1]: 52 nM
inhibition in vivo at 50 mg/kg [10]: 61.4%
inhibition in vivo at 20 mg/kg [12]: 25.6%
TGI [16]: Dose-dependent effect

Structure (SMILES): CN1CCC(COc2ccc3c(Nc4ccc(NC(=O)NC5CC5)cc4)ncnc3c2)CC1
IC50 [1]: 324 nM

Structure (SMILES): CN1CCC(COc2ccc3c(Nc4ccc(CC(=O)Nc5cccc(F)c5)cc4)ncnc3c2)CC1
IC50 [1]: 237 nM

Structure (SMILES): CN1CCC(COc2ccc3c(Nc4ccc(NC(=O)Nc5ccc(F)c(F)c5)cc4)ncnc3c2)CC1
IC50 [1]: 89 nM

pKa [17]: 8.1
Structure (SMILES): CN1CCCCC1

logP [18]: 5
Structure (SMILES): CNC(=O)c1cc(Oc2ccc(NC(=O)Nc3ccc(Cl)c(C(F)(F)F)c3)cc2)ccn1 [SORAFENIB]

Structure (SMILES): CN1CCC(COc2ccc3c(Nc4ccc(NC(=O)Nc5ccc(Cl)c(C(F)(F)F)c5)cc4)ncnc3c2)CC1
IC50 [1]: 92 nM

Structure (SMILES): CCNC(=O)Nc1ccc(Nc2ncnc3cc(OCC4CCN(C)CC4)ccc23)cc1
IC50 [1]: 587 nM

solubility [19]: soluble
Structure (SMILES): COc1cc2c(Nc3ccc(Br)cc3F)ncnc2cc1OCC1CCN(C)CC1 [VANDETANIB]
IC50 [1]: 187 nM

Structure (SMILES): CN1CCC(COc2ccc3c(Nc4ccc(CC(=O)Nc5ccc(F)c(F)c5)cc4)ncnc3c2)CC1
IC50 [1]: 308 nM

Structure (SMILES): COc1cc2c(Nc3ccc(NC(=O)Nc4cccc(F)c4)cc3)ncnc2cc1OCC1CCN(C)CC1
IC50 [1]: 179 nM

Structure (SMILES): CN1CCC(COc2ccc3c(Nc4ccc(NC(=O)Nc5cccc(F)c5)c(F)c4)ncnc3c2)CC1
IC50 [1]: 67 nM

Structure (SMILES): CN1CCC(COc2ccc3c(Nc4ccc(NC(=O)Nc5ccc(Br)cc5F)cc4)ncnc3c2)CC1
IC50 [1]: 233 nM

Structure (SMILES): CN1CCC(COc2ccc3c(Nc4ccc(CC(=O)Nc5ccc(Cl)c(C(F)(F)F)c5)cc4)ncnc3c2)CC1
IC50 [1]: 258 nM

Structure (SMILES): CN1CCC(COc2ccc3c(Nc4ccc(NC(=O)Nc5cccc(F)c5)c(Cl)c4)ncnc3c2)CC1
IC50 [1]: 132 nM

Structure (SMILES): Cc1ccc(NC(=O)Nc2ccc(Nc3ncnc4cc(OCC5CCN(C)CC5)ccc34)cc2)cc1Br
IC50 [1]: 196 nM
